# Reference: ChEMBL document CHEMBL3124823, “1,2,3-Triazole-containing derivatives of rupestonic acid: click-chemical synthesis and antiviral activities against influenza viruses” (Eur J Med Chem, 2014)
# How the values were obtained:
# [1] = Selectivity index, ratio of TC50 for MDCK cells to IC50 for Influenza B virus jifang/13/97; type: toxicity, cell-based; details: dog, read-out: Selectivity Index
# Method in brief: (§1)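 Selectivity index = TC50 (MDCK, 48 h visual cytotoxicity) / IC50 from the 40 h CPE-inhibition assay for the given strain.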
# Influenza B virus [2] = assay: Antiviral activity against Influenza B virus jifang/13/97 infected in MDCK cells assessed as inhibition of virus-induced cytopathicity after 40 hrs; type: functional, organism-based; details: jifang/13/97, MDCK
# Method in brief: (§2)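 CPE reduction in MDCK cells: cells grown 24 h at 37 °C, 5% CO2, then infected and held 2 h at 37 °C before the inoculum was removed. Threefold serial drug dilutions (8 levels from 20 mg/mL DMSO stocks) were added and incubated 40 h at 37 °C. CPE inhibition was scored against cell and virus controls to give IC50. Ribavirin and oseltamivir were the controls.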
# Influenza A virus [3] = assay: Antiviral activity against Influenza A virus A/hanfang/359/95(H3N2) infected in MDCK cells assessed as inhibition of virus-induced cytopathicity after 40 hrs; type: functional, organism-based; method in brief: as §2
# [4] = Selectivity index, ratio of TC50 for MDCK cells to IC50 for Influenza A virus (A/Tianjinjinnan/15/2009/H1N1); type: toxicity, cell-based; details: dog, read-out: Selectivity Index; method in brief: as §1
# [5] = Selectivity index, ratio of TC50 for MDCK cells to IC50 for Influenza A virus (A/FM/1/1947(H1N1)); type: toxicity, cell-based; details: dog, read-out: Selectivity Index; method in brief: as §1
# Influenza A virus [6] = assay: Antiviral activity against Influenza A virus (A/FM/1/1947(H1N1)) infected in MDCK cells assessed as inhibition of virus-induced cytopathicity after 40 hrs; type: functional, organism-based; details: A/Fort Monmouth/1/1947(H1N1); method in brief: as §2
# [7] = Cytotoxicity against MDCK cells after 48 hrs; type: cell-based, Canis lupus familiaris; details: dog, read-out: TC50
# Method in brief: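 MDCK cells seeded at 25000 per well and cultured 24 h at 37 °C, 5% CO2. Threefold dilutions were added to the monolayer and culture continued 48 h. Cytopathic changes were recorded by observation, and TC50 was calculated by the Reed & Muench method.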
# Influenza B virus [8] = assay: Ratio of ribavirin IC50 to compound IC50 for Influenza B virus jifang/13/97 infected in MDCK cells; type: functional
# [9] = Selectivity index, ratio of TC50 for MDCK cells to IC50 for Influenza A virus A/hanfang/359/95(H3N2); type: toxicity, cell-based; details: dog, read-out: Selectivity Index; method in brief: as §1
# Influenza B virus [10] = assay: Antiviral activity against Influenza B virus jifang/13/97 infected in MDCK cells assessed as inhibition of plaque formation after 3 to 4 days by crystal violet staining-based assay; type: functional, organism-based; details: jifang/13/97, MDCK
# Method in brief: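 Plaque reduction: MDCK monolayers in 12-well plates were PBS-washed and infected with influenza B in trypsin-free maintenance medium for 2 h at 37 °C, 5% CO2. Inoculum was removed and the cells washed three times. A 1.5% agarose/MEM overlay with trypsin (2 μg/ml) and drug was added. After 3-4 days, crystal violet (0.5%) plaque counts against no-drug wells gave IC50 by Reed & Muench. Ribavirin was the control.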
smiles,measurement,setting,value
C=C(C(=O)OCc1cn(Cc2ccc(OC)cc2)nn1)[C@@H]1CC[C@H](C)[C@@H]2CC(=O)C(C)=C2C1,selectivity ratio,[1],≥ 2.1
same,IC50,Influenza B virus [2],≥ 22.2 µg/mL
same,IC50,Influenza A virus [3],> 22.2 µg/mL
same,selectivity ratio,[4],2.08
same,selectivity ratio,[5],2.68
same,IC50,Influenza A virus [6],19.7 µg/mL
same,CC50 at 48 h,[7],46.2 µg/mL
C=C(C(=O)NCc1cn(Cc2cccc(OC)c2)nn1)[C@@H]1CC[C@H](C)[C@@H]2CC(=O)C(C)=C2C1,selectivity ratio,[1],3.45
same,IC50,Influenza B virus [2],19.7 µg/mL
same,IC50,Influenza A virus [3],> 22.2 µg/mL
same,selectivity ratio,[5],5.2
same,IC50,Influenza A virus [6],12.8 µg/mL
same,CC50 at 48 h,[7],66.7 µg/mL
C=C(C(=O)NCc1cn(Cc2ccc(Cl)c(Cl)c2)nn1)[C@@H]1CC[C@H](C)[C@@H]2CC(=O)C(C)=C2C1,Ratio IC50,Influenza B virus [8],>4
same,selectivity ratio,[1],9.9
same,IC50,Influenza B virus [2],6.79 µg/mL
same,selectivity ratio,[9],4.1
same,IC50,Influenza A virus [3],17.5 µg/mL
same,selectivity ratio,[4],3
same,IC50,Influenza A virus [6],≥ 17.2 µg/mL
same,CC50 at 48 h,[7],66.7 µg/mL
CCOC(=O)C1=C[C@@H](OC(CC)CC)[C@H](NC(C)=O)[C@@H](N)C1 [OSELTAMIVIR],selectivity ratio,[9],1240
same,IC50,Influenza A virus [3],1 µg/mL
same,selectivity ratio,[5],448
same,IC50,Influenza A virus [6],2.81 µg/mL
same,CC50 at 48 h,[7],1260 µg/mL
C=C(C(=O)OCc1cn(Cc2ccccc2Cl)nn1)[C@@H]1CC[C@H](C)[C@@H]2CC(=O)C(C)=C2C1,selectivity ratio,[1],10.4
same,IC50,Influenza B virus [2],14.8 µg/mL
same,selectivity ratio,[9],3.31
same,IC50,Influenza A virus [3],40.2 µg/mL
same,selectivity ratio,[4],1.98
same,IC50,Influenza A virus [6],> 66.7 µg/mL
same,CC50 at 48 h,[7],115 µg/mL
C=C(C(=O)O)[C@@H]1CC[C@H](C)[C@@H]2CC(=O)C(C)=C2C1 [PECHUELOIC ACID],selectivity ratio,[1],> 4030
same,IC50,Influenza B virus [2],181 µg/mL
same,selectivity ratio,[9],25.8
same,selectivity ratio,[4],> 1340
same,selectivity ratio,[5],> 111
same,IC50,Influenza A virus [6],4650 µg/mL
same,CC50 at 48 h,[7],248 µg/mL
C=C(C(=O)OCc1cn(C2C=CCCC2)nn1)[C@@H]1CC[C@H](C)[C@@H]2CC(=O)C(C)=C2C1 (some centres not stated),IC50,Influenza B virus [10],3.28 µg/mL
same,selectivity ratio,[1],≥ 4.3
same,IC50,Influenza B virus [2],≥ 5.14 µg/mL
same,IC50,Influenza A virus [3],> 7.41 µg/mL
same,selectivity ratio,[5],8
same,IC50,Influenza A virus [6],2.82 µg/mL
same,CC50 at 48 h,[7],22.2 µg/mL
C=C(C(=O)NCc1cn(Cc2ccccc2C)nn1)[C@@H]1CC[C@H](C)[C@@H]2CC(=O)C(C)=C2C1,selectivity ratio,[1],4.55
same,IC50,Influenza B virus [2],15 µg/mL
same,IC50,Influenza A virus [3],> 22.2 µg/mL
same,IC50,Influenza A virus [6],> 22.2 µg/mL
same,CC50 at 48 h,[7],66.7 µg/mL
C=C(C(=O)NCc1cn(C2C=CCCC2)nn1)[C@@H]1CC[C@H](C)[C@@H]2CC(=O)C(C)=C2C1 (some centres not stated),selectivity ratio,[1],7.85
same,IC50,Influenza B virus [2],13.4 µg/mL
same,IC50,Influenza A virus [3],> 22.2 µg/mL
same,selectivity ratio,[4],4.96
same,selectivity ratio,[5],9.86
same,IC50,Influenza A virus [6],9.75 µg/mL
same,CC50 at 48 h,[7],96.2 µg/mL
C=C(C(=O)OCc1cn(Cc2ccccc2)nn1)[C@@H]1CC[C@H](C)[C@@H]2CC(=O)C(C)=C2C1,selectivity ratio,[1],≥ 3.9
same,IC50,Influenza B virus [2],≥ 7.41 µg/mL
same,IC50,Influenza A virus [3],> 7.41 µg/mL
same,IC50,Influenza A virus [6],> 7.41 µg/mL
same,CC50 at 48 h,[7],28.6 µg/mL
C=C(C(=O)NCc1cn(Cc2cccc(Cl)c2)nn1)[C@@H]1CC[C@H](C)[C@@H]2CC(=O)C(C)=C2C1,Ratio IC50,Influenza B virus [8],>4
same,selectivity ratio,[1],3.9
same,IC50,Influenza B virus [2],7.41 µg/mL
same,IC50,Influenza A virus [3],> 7.41 µg/mL
same,IC50,Influenza A virus [6],> 7.41 µg/mL
same,CC50 at 48 h,[7],28.6 µg/mL
C=C(C(=O)NCc1cn(Cc2cccc(F)c2)nn1)[C@@H]1CC[C@H](C)[C@@H]2CC(=O)C(C)=C2C1,Ratio IC50,Influenza B virus [8],>4
same,selectivity ratio,[1],14.3
same,IC50,Influenza B virus [2],4.71 µg/mL
same,IC50,Influenza A virus [3],> 22.2 µg/mL
same,IC50,Influenza A virus [6],> 22.2 µg/mL
same,CC50 at 48 h,[7],66.7 µg/mL
C=C(C(=O)NCc1cn(Cc2ccc(OC)cc2)nn1)[C@@H]1CC[C@H](C)[C@@H]2CC(=O)C(C)=C2C1,selectivity ratio,[1],8.25
same,IC50,Influenza B virus [2],11.8 µg/mL
same,IC50,Influenza A virus [3],> 22.2 µg/mL
same,selectivity ratio,[5],10.5
same,IC50,Influenza A virus [6],14 µg/mL
same,CC50 at 48 h,[7],96.2 µg/mL
C=C(C(=O)NCc1cn(C2CCCCC2)nn1)[C@@H]1CC[C@H](C)[C@@H]2CC(=O)C(C)=C2C1,selectivity ratio,[1],1.95
same,IC50,Influenza B virus [2],19.7 µg/mL
same,IC50,Influenza A virus [3],> 7.41 µg/mL
same,selectivity ratio,[4],1.73
same,IC50,Influenza A virus [6],> 7.41 µg/mL
same,CC50 at 48 h,[7],38.5 µg/mL
C=C(C(=O)NCc1cn(Cc2ccccc2F)nn1)[C@@H]1CC[C@H](C)[C@@H]2CC(=O)C(C)=C2C1,IC50,Influenza B virus [2],> 66.7 µg/mL
same,IC50,Influenza A virus [3],> 66.7 µg/mL
same,IC50,Influenza A virus [6],> 66.7 µg/mL
same,CC50 at 48 h,[7],116 µg/mL
C=C(C(=O)OCc1cn(Cc2ccc(C)cc2)nn1)[C@@H]1CC[C@H](C)[C@@H]2CC(=O)C(C)=C2C1,selectivity ratio,[1],≥ 4.32
same,IC50,Influenza B virus [2],≥ 22.2 µg/mL
same,IC50,Influenza A virus [3],> 22.2 µg/mL
same,IC50,Influenza A virus [6],> 22.2 µg/mL
same,CC50 at 48 h,[7],96.2 µg/mL
